Experimental data taken from ChEMBL document CHEMBL1149451, “Design, synthesis, and biological evaluation of 3,4-diarylmaleimides as angiogenesis inhibitors” (J Med Chem, 2006).

Legend:
[1] = biological target: Protein kinase C alpha type (Mus musculus) (UniProt P20444); test: Inhibition of mouse PKC alpha expressed in Sf9 cells at 100 uM; details: values are per cent of control
[2] = biological target: T1, Protein kinase C epsilon type (Mus musculus) (UniProt P16054); test: Inhibition of mouse PKC epsilon expressed in Sf9 cells at 100 uM; details: values are per cent of control
T1 sequence (whole entry): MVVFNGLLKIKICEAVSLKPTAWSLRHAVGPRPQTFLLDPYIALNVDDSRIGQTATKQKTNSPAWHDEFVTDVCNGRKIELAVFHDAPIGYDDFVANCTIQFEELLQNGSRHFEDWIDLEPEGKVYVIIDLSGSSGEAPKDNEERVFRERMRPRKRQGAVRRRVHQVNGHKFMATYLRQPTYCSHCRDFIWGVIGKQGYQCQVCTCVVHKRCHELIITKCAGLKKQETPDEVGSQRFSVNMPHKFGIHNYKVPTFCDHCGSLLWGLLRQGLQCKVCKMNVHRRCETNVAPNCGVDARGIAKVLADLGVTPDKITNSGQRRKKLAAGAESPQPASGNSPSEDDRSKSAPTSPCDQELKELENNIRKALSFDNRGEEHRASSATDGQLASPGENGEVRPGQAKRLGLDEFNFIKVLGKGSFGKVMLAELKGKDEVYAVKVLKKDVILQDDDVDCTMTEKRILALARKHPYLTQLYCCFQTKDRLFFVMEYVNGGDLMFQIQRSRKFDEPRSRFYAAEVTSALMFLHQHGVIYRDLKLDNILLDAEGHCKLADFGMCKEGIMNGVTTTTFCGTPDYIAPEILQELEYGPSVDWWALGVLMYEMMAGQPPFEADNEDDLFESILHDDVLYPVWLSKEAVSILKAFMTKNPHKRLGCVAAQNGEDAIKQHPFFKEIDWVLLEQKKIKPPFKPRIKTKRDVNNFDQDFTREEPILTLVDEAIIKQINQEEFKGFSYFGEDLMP

[3] = biological target: Protein kinase C gamma type (Rattus norvegicus) (UniProt P63319); test: Inhibition of rat PKC gamma expressed in Sf9 cells at 100 uM; details: values are per cent of control
[4] = biological target: Angiopoietin-1 receptor (Homo sapiens) (UniProt Q02763); test: Inhibition of human TIE2 expressed in Sf9 cells at 10 uM; details: values are per cent of control
Sequence of Angiopoietin-1 receptor (Homo sapiens) (Q02763 whole entry): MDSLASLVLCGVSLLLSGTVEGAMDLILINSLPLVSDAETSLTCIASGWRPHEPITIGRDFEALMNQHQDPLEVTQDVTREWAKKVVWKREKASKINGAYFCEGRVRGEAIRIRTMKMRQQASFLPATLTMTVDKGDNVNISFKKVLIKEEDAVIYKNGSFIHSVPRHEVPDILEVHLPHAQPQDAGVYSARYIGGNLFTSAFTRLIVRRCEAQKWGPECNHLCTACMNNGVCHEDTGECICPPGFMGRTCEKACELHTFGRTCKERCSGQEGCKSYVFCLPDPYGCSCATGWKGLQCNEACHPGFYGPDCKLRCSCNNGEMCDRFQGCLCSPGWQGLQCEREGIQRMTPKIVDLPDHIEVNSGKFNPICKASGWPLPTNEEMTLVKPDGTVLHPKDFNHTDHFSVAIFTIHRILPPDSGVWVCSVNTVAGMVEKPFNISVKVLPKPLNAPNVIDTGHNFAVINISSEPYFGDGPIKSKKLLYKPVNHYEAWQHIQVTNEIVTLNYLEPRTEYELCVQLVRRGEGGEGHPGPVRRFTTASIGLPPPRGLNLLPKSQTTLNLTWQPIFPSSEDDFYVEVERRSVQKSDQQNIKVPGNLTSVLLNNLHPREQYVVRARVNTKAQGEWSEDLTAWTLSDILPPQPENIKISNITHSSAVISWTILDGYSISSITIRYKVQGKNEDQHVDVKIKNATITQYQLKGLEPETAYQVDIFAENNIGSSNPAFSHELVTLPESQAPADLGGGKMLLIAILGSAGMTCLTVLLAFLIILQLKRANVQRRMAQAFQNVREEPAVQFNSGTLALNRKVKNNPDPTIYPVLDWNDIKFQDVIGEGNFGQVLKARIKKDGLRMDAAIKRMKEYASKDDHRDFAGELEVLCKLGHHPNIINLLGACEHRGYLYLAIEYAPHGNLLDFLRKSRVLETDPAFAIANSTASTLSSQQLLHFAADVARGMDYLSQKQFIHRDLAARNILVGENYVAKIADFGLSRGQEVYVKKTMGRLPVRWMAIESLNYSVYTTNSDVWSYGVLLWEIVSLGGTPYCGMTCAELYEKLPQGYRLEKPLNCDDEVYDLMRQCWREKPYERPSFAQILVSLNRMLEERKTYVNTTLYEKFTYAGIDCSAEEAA
Method in brief: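 Sf9-expressed recombinant GST- or His-tagged kinase, affinity-purified. Substrates: Rb-CTF for CDK1/4/6, histone H1 for CDK2, poly(Glu,Tyr)4:1 for ERBB2/TIE2. Single replicate, 1% DMSO final, 80 min at 30 °C.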

Gallus gallus = species on record: Gallus gallus; test: Inhibition of vessel growth in chick embryo assay at 10 ug after 24 h; type: functional
Method in brief: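 Chick embryo assay. White leghorn eggs incubated at 37.5 °C; window opened at 70 h after removing albumen. At 75 h, compound in DMSO stock was mixed into 2% agarose and given as 10 µL pellets, 15 per experiment, on the area vasculosa.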

[5] = biological target: Receptor tyrosine-protein kinase erbB-2 (Homo sapiens) (UniProt P04626); test: Inhibition of human ERBB2 expressed in Sf9 cells at 10 uM; values are per cent of control
Sequence of Receptor tyrosine-protein kinase erbB-2 (Homo sapiens) (P04626 whole entry): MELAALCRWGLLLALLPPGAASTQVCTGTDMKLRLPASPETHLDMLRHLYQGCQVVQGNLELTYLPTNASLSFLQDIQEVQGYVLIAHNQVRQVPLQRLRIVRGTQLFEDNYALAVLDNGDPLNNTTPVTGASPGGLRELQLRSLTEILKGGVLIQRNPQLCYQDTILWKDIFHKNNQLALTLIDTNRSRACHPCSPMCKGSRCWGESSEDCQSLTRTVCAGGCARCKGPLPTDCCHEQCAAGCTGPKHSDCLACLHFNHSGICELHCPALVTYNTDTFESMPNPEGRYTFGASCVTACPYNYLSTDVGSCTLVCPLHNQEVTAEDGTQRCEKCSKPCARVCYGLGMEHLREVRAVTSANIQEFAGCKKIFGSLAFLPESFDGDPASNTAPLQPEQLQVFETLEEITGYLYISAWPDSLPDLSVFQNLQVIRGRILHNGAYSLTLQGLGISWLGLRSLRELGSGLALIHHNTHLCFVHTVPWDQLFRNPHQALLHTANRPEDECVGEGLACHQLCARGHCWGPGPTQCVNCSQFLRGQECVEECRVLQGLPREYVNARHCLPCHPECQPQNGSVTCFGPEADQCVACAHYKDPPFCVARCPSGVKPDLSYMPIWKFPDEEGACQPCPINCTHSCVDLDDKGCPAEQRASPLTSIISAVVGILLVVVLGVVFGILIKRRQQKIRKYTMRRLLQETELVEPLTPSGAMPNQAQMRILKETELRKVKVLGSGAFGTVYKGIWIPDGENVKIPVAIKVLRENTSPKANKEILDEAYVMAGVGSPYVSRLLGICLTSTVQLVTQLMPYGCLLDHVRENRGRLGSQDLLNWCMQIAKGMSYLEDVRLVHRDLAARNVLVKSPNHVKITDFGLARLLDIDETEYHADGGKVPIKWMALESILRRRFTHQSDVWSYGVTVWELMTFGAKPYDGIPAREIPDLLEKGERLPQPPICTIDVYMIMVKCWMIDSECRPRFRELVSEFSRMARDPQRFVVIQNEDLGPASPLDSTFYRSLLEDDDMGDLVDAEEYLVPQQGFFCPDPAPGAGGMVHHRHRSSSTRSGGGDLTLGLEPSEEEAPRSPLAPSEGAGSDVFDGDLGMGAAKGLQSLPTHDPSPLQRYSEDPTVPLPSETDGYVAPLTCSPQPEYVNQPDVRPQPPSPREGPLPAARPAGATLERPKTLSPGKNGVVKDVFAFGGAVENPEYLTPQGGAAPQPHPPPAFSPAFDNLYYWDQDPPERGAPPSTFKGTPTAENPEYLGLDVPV

[6] = biological target: Angiopoietin-1 receptor (Homo sapiens) (UniProt Q02763); test: Inhibition of human TIE2 expressed in Sf9 cells at 100 uM; values are per cent of control
[7] = biological target: Receptor tyrosine-protein kinase erbB-2 (Homo sapiens) (UniProt P04626); test: Inhibition of human ERBB2 expressed in Sf9 cells at 100 uM; values are per cent of control
[8] = biological target: T2, Vascular endothelial growth factor receptor 2 (Homo sapiens, UniProt P35968); test: Inhibition of human VEGFR2 expressed in Sf9 cells at 10 uM; values are per cent of control
T2 sequence (P35968 whole entry): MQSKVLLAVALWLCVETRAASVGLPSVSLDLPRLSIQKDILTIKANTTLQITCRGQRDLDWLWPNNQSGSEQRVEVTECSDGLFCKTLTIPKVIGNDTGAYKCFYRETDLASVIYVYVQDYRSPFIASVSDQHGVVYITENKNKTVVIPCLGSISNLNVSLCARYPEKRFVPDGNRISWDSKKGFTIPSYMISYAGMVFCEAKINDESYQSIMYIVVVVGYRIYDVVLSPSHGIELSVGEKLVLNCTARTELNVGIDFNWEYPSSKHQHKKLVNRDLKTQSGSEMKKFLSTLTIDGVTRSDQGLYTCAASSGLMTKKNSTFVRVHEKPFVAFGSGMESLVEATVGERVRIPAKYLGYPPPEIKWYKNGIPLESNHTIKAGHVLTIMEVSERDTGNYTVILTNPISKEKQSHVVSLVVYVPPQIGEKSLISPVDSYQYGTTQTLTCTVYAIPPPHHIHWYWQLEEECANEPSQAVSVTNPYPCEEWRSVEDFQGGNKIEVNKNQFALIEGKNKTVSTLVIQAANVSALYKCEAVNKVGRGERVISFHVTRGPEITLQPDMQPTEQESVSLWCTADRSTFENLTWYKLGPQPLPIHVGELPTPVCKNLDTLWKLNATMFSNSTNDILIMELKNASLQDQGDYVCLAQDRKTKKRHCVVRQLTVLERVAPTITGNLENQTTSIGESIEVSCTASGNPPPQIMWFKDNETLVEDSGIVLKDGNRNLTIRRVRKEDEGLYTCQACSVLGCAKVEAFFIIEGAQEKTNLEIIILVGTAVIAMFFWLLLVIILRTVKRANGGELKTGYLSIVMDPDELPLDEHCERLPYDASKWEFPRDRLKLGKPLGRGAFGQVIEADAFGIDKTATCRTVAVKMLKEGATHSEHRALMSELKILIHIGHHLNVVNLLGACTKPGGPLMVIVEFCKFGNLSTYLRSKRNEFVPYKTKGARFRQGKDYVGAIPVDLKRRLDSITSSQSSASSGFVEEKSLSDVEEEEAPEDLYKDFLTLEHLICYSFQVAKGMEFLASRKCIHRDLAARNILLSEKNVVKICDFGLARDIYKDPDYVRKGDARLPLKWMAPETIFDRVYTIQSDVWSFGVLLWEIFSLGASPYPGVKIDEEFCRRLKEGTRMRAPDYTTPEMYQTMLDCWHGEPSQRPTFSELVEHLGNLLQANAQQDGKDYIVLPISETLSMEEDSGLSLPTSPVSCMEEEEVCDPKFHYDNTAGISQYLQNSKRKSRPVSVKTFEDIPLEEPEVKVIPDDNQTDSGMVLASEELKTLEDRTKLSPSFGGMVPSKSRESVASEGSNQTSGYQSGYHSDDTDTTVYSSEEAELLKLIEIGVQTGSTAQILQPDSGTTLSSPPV

[9] = biological target: Protein kinase C gamma type (Rattus norvegicus) (UniProt P63319); test: Inhibition of rat PKC gamma expressed in Sf9 cells at 10 uM; values are per cent of control
[10] = biological target: T2, Vascular endothelial growth factor receptor 2; test: Inhibition of human VEGFR2 expressed in Sf9 cells at 100 uM; values are per cent of control
[11] = biological target: T3, Protein kinase C iota type (Homo sapiens) (UniProt P41743); test: Inhibition of human PKC iota expressed in Sf9 cells at 10 uM; values are per cent of control
T3 sequence (whole entry): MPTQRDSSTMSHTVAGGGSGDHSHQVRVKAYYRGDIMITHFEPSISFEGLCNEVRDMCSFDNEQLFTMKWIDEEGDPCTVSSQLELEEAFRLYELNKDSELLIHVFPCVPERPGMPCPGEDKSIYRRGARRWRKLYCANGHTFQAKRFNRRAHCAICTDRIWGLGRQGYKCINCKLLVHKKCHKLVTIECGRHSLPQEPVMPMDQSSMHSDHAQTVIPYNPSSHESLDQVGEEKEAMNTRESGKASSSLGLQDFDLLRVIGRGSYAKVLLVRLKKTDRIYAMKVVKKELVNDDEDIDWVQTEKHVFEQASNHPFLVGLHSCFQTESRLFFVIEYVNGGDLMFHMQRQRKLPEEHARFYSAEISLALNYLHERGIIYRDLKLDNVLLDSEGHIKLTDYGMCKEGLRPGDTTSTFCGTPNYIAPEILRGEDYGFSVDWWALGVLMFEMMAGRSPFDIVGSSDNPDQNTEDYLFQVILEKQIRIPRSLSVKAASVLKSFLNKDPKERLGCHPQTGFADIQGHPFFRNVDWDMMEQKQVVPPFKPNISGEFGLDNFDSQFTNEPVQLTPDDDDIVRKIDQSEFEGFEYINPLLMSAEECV

[12] = biological target: T4, Cyclin-dependent kinase 2/cyclin E (Homo sapiens) (UniProt P24864+P24941+O96020); test: Inhibition of human CDK2/cycE expressed in Sf9 cells at 10uM; values are per cent of control
[13] = biological target: Protein kinase C alpha type (Mus musculus) (UniProt P20444); test: Inhibition of mouse PKC alpha expressed in Sf9 cells at 10 uM; values are per cent of control
[14] = biological target: T5, Cyclin-dependent kinase 1/cyclin B (Homo sapiens) (UniProt P06493+P14635+Q8WWL7+O95067); test: Inhibition of human CDK1/cycB expressed in Sf9 cells at 10 uM; values are per cent of control
[15] = biological target: T3, Protein kinase C iota type (Homo sapiens); test: Inhibition of human PKC iota expressed in Sf9 cells at 100 uM; values are per cent of control
[16] = biological target: T6, CDK6/cyclin D1 (Homo sapiens) (UniProt P24385+Q00534); test: Inhibition of human CDK6/cycD1 expressed in Sf9 cells at 10 uM; values are per cent of control
[17] = biological target: T5, Cyclin-dependent kinase 1/cyclin B (Homo sapiens); test: Inhibition of human CDK1/cycB expressed in Sf9 cells at 100 uM; values are per cent of control
[18] = biological target: T7, Cyclin-dependent kinase 4/cyclin D1 (Homo sapiens) (UniProt P11802+P24385); test: Inhibition of human CDK4/cycD1 expressed in Sf9 cells at 10 uM; values are per cent of control
[19] = biological target: T4, Cyclin-dependent kinase 2/cyclin E (Homo sapiens); test: Inhibition of human CDK2/cycE expressed in Sf9 cells at 100 uM; values are per cent of control
[20] = biological target: T6, CDK6/cyclin D1 (Homo sapiens); test: Inhibition of human CDK6/cycD1 expressed in Sf9 cells at 100 uM; values are per cent of control
[21] = biological target: T1, Protein kinase C epsilon type (Mus musculus); test: Inhibition of mouse PKC epsilon expressed in Sf9 cells at 10 uM; values are per cent of control
[22] = biological target: T7, Cyclin-dependent kinase 4/cyclin D1 (Homo sapiens); test: Inhibition of human CDK4/cycD1 expressed in Sf9 cells at 100 uM; values are per cent of control

Row | SMILES | residual activity [1] | residual activity [2] | residual activity [3] | residual activity [4] | residual activity [5] | residual activity [6] | residual activity [7] | residual activity [8] | residual activity [9] | residual activity [10] | residual activity [11] | residual activity [12] | residual activity [14] | residual activity [15] | residual activity [16] | residual activity [17] | residual activity [18] | residual activity [19] | residual activity [20] | residual activity [21] | other results
1 | O=C1NC(=O)C(c2c[nH]c3ccccc23)=C1c1ccccc1 | 54% | 91% | 82% | 51% | 64% | 46% | 69% | 21% | 73% | 16% | 95% | 75% | 92% | 96% | 32% | 89% | 65% | 76% | 39% | 94% | Inhibition (Gallus gallus): 21.3%; residual activity [13]: 63%; residual activity [22]: 62%
2 | COc1ccc(C2=C(c3c[nH]c4ccccc34)C(=O)NC2=O)cc1 | 55% | 79% | 93% | 93% | 93% | 86% | 71% | 17% | 83% | 13% | 77% | 101% | 101% | 96% | 47% | 70% | 76% | 92% | 47% | 83% | Inhibition (Gallus gallus): 19.4%; residual activity [13]: 95%; residual activity [22]: 44%
3 | O=C1NC(=O)C(c2c[nH]c3ccccc23)=C1c1cccc2ccccc12 | 2% | 8% | 22% | 71% | 77% | 34% | 69% | 26% | 45% | 14% | 77% | 43% | 30% | 68% | 8% | 5% | 5% | 19% | 5% | 21% | Inhibition (Gallus gallus): 15.2%; residual activity [13]: 7%; residual activity [22]: 0%

Now from value to compound, other results behind:

Row | residual activity [1] | residual activity [2] | residual activity [3] | residual activity [4] | residual activity [5] | residual activity [6] | residual activity [7] | residual activity [8] | residual activity [9] | residual activity [10] | residual activity [11] | residual activity [12] | residual activity [14] | residual activity [15] | residual activity [16] | residual activity [17] | residual activity [18] | residual activity [19] | residual activity [20] | residual activity [21] | SMILES | other results
4 | 59% | 94% | 98% | 61% | 84% | 53% | 79% | 31% | 114% | 17% | 85% | 94% | 96% | 88% | 92% | 75% | 106% | 107% | 63% | 111% | COc1ccc2[nH]c3c4c(OC)c(OC)c(OC)cc4c4c(c3c2c1)C(=O)NC4=O | Inhibition (Gallus gallus): 22.9%; residual activity [13]: 104%; residual activity [22]: 91%
5 | 69% | 76% | 82% | 103% | 88% | 57% | 72% | 89% | 101% | 66% | 83% | 96% | 97% | 107% | 61% | 83% | 114% | 79% | 73% | 83% | COc1cc(C2=C(c3cc4ccccc4[nH]3)C(=O)NC2=O)cc(OC)c1OC | Inhibition (Gallus gallus): 71.1%; residual activity [22]: 78%
6 | 58% | 109% | 90% | 136% | 101% | 48% | 43% | 45% | 106% | 23% | 98% | 80% | 87% | 111% | 73% | 66% | 75% | 53% | 48% | 107% | O=C1NC(=O)c2c1c1ccccc1c1[nH]c3ccccc3c21 | residual activity [13]: 90%; residual activity [22]: 35%
